From ChEMBL document CHEMBL4130601, “Oxygenated N-Acyl Alanine Methyl Esters (NAMEs) from the Marine Bacterium Roseovarius tolerans EL-164” (2018)
In brackets after ≈: the same amount, converted by molar mass. Activity calls are given as the source filed them. The calls are words filed in the database; no cut-off is given here.

What was measured:
Pseudomonas putida [1] = assay: Inhibition of N-acyl-homoserinlactone-related quorum sensing activity in Pseudomonas putida F117 at 5 uM measured up to 5.5 hrs by fluorescence assay
Outline: (§1)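 The sensor strain P. putida F117 (pKRC12) was grown overnight in Luria−Bertani medium with gentamycin (20 μg/mL) at 30 °C, shaking at 160 rpm. Test samples were added at different concentrations.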

Escherichia coli = assay: Antibacterial activity against TolC-deficient Escherichia coli after 16 to 20 hrs by microdilution method; format: functional
Outline: (§2)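 Samples were serially diluted from 2 mg/mL stocks and the cells added. Growth was 16−20 h at the optimal temperature (30 or 37 °C). MIC was taken as the lowest concentration with no visible growth.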

Micrococcus luteus = assay: Antibacterial activity against Micrococcus luteus DSM 1790 after 16 to 20 hrs by microdilution method; format: functional; outline: as §2
Staphylococcus aureus = assay: Antibacterial activity against Staphylococcus aureus Newman after 16 to 20 hrs by microdilution method; format: functional; outline: as §2
Mucor hiemalis = assay: Antibacterial activity against Mucor hiemalis DSM 2656 after 16 to 20 hrs by microdilution method; format: functional
Outline: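 The fungus, in mid-log phase, was diluted to about 5 × 10⁵ to 5 × 10⁶ cfu/mL final in Myc medium (1% phytone peptone, 1% glucose, 50 mM HEPES, pH 7.0). Samples were serially diluted from 2 mg/mL stocks. Growth was 16−20 h at 30 or 37 °C. MIC was taken as the lowest concentration with no visible growth.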

Pseudomonas putida [2] = assay: Induction of N-acyl-homoserinlactone-related quorum sensing activity in Pseudomonas putida F117 measured up to 5.5 hrs by fluorescence assay; outline: as §1
Bacillus subtilis = assay: Antibacterial activity against Bacillus subtilis DSM 10 after 16 to 20 hrs by microdilution method; format: functional; outline: as §2
Staphylococcus carnosus = assay: Antibacterial activity against Staphylococcus carnosus DSM 20501 after 16 to 20 hrs by microdilution method; format: functional; outline: as §2

Structure (SMILES) | inhibition (Pseudomonas putida [1]) | MIC (Escherichia coli) | MIC (Micrococcus luteus) | MIC (Staphylococcus aureus) | MIC (Mucor hiemalis) | Activity (Pseudomonas putida [2]) | MIC (Bacillus subtilis) | MIC (Staphylococcus carnosus)
COC(=O)[C@H](C)NC(=O)CCCCCCC/C=C\CCCCCCO | inactive | 8 to 16 µg/mL (≈ 22.5 to 45 µM) | 32 to 64 µg/mL (≈ 90 to 180 µM) | 32 to 64 µg/mL (≈ 90 to 180 µM) | 32 to 64 µg/mL (≈ 90 to 180 µM) | inactive | – | –
CCCCCC/C=C\CCCCCCCC(=O)N[C@@H](C)C(=O)OC | inactive | – | – | – | – | inactive | – | –
CCCCCC/C=C\CCCCCC(O)CC(=O)N[C@@H](C)C(=O)OC (stereo partly specified) | – | 16 µg/mL (≈ 45 µM) | 8 µg/mL (≈ 22.5 µM) | – | – | – | 128 µg/mL (≈ 360 µM) | 16 µg/mL (≈ 45 µM)
CCCCCC/C=C\CCCCCC(=O)CC(=O)N[C@@H](C)C(=O)OC | – | 16 µg/mL (≈ 45.3 µM) | 16 µg/mL (≈ 45.3 µM) | – | – | – | 16 µg/mL (≈ 45.3 µM) | 8 µg/mL (≈ 22.6 µM)
